Data from ChEMBL document CHEMBL2417539, “1-substituted (Dibenzo[b,d]thiophen-4-yl)-2-morpholino-4H-chromen-4-ones endowed with dual DNA-PK/PI3-K inhibitory activity” (J Med Chem, 2013).

Tests used:
HeLa [1] = test: Antiproliferative activity against human HeLa cells assessed as cell survival ratio at 0.1 uM treated 1 hr before 2Gy ionizing radiation measured after 6 to 8 days by DMR clonogenic assay; type: functional
Procedure, shortened: (§1)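 HeLa cells seeded in 6-well dishes, incubated overnight at 37 °C/5% CO2, pre-treated 1 h with vehicle or inhibitor (0.1 or 0.5 μM), then given 2 Gy X-ray IR and held overnight. Medium then replaced without compound and culture continued 6-8 days. Colonies Giemsa-stained and counted automatically. DMR = % survival (vehicle, 2 Gy) / % survival (compound, 2 Gy).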

HeLa [2] = test: Antiproliferative activity against human HeLa cells assessed as cell survival ratio at 0.5 uM treated 1 hr before 2Gy ionizing radiation measured after 6 to 8 days by DMR clonogenic assay; type: functional; procedure, shortened: as §1
[3] = molecular target: DNA-dependent protein kinase catalytic subunit (Homo sapiens, UniProt P78527); test: Inhibition of human DNA-PK using GST-tagged p53N66 as substrate after 1 hr by ELISA-based chemiluminiscence assay
DNA-dependent protein kinase catalytic subunit, sequence (P78527 whole entry): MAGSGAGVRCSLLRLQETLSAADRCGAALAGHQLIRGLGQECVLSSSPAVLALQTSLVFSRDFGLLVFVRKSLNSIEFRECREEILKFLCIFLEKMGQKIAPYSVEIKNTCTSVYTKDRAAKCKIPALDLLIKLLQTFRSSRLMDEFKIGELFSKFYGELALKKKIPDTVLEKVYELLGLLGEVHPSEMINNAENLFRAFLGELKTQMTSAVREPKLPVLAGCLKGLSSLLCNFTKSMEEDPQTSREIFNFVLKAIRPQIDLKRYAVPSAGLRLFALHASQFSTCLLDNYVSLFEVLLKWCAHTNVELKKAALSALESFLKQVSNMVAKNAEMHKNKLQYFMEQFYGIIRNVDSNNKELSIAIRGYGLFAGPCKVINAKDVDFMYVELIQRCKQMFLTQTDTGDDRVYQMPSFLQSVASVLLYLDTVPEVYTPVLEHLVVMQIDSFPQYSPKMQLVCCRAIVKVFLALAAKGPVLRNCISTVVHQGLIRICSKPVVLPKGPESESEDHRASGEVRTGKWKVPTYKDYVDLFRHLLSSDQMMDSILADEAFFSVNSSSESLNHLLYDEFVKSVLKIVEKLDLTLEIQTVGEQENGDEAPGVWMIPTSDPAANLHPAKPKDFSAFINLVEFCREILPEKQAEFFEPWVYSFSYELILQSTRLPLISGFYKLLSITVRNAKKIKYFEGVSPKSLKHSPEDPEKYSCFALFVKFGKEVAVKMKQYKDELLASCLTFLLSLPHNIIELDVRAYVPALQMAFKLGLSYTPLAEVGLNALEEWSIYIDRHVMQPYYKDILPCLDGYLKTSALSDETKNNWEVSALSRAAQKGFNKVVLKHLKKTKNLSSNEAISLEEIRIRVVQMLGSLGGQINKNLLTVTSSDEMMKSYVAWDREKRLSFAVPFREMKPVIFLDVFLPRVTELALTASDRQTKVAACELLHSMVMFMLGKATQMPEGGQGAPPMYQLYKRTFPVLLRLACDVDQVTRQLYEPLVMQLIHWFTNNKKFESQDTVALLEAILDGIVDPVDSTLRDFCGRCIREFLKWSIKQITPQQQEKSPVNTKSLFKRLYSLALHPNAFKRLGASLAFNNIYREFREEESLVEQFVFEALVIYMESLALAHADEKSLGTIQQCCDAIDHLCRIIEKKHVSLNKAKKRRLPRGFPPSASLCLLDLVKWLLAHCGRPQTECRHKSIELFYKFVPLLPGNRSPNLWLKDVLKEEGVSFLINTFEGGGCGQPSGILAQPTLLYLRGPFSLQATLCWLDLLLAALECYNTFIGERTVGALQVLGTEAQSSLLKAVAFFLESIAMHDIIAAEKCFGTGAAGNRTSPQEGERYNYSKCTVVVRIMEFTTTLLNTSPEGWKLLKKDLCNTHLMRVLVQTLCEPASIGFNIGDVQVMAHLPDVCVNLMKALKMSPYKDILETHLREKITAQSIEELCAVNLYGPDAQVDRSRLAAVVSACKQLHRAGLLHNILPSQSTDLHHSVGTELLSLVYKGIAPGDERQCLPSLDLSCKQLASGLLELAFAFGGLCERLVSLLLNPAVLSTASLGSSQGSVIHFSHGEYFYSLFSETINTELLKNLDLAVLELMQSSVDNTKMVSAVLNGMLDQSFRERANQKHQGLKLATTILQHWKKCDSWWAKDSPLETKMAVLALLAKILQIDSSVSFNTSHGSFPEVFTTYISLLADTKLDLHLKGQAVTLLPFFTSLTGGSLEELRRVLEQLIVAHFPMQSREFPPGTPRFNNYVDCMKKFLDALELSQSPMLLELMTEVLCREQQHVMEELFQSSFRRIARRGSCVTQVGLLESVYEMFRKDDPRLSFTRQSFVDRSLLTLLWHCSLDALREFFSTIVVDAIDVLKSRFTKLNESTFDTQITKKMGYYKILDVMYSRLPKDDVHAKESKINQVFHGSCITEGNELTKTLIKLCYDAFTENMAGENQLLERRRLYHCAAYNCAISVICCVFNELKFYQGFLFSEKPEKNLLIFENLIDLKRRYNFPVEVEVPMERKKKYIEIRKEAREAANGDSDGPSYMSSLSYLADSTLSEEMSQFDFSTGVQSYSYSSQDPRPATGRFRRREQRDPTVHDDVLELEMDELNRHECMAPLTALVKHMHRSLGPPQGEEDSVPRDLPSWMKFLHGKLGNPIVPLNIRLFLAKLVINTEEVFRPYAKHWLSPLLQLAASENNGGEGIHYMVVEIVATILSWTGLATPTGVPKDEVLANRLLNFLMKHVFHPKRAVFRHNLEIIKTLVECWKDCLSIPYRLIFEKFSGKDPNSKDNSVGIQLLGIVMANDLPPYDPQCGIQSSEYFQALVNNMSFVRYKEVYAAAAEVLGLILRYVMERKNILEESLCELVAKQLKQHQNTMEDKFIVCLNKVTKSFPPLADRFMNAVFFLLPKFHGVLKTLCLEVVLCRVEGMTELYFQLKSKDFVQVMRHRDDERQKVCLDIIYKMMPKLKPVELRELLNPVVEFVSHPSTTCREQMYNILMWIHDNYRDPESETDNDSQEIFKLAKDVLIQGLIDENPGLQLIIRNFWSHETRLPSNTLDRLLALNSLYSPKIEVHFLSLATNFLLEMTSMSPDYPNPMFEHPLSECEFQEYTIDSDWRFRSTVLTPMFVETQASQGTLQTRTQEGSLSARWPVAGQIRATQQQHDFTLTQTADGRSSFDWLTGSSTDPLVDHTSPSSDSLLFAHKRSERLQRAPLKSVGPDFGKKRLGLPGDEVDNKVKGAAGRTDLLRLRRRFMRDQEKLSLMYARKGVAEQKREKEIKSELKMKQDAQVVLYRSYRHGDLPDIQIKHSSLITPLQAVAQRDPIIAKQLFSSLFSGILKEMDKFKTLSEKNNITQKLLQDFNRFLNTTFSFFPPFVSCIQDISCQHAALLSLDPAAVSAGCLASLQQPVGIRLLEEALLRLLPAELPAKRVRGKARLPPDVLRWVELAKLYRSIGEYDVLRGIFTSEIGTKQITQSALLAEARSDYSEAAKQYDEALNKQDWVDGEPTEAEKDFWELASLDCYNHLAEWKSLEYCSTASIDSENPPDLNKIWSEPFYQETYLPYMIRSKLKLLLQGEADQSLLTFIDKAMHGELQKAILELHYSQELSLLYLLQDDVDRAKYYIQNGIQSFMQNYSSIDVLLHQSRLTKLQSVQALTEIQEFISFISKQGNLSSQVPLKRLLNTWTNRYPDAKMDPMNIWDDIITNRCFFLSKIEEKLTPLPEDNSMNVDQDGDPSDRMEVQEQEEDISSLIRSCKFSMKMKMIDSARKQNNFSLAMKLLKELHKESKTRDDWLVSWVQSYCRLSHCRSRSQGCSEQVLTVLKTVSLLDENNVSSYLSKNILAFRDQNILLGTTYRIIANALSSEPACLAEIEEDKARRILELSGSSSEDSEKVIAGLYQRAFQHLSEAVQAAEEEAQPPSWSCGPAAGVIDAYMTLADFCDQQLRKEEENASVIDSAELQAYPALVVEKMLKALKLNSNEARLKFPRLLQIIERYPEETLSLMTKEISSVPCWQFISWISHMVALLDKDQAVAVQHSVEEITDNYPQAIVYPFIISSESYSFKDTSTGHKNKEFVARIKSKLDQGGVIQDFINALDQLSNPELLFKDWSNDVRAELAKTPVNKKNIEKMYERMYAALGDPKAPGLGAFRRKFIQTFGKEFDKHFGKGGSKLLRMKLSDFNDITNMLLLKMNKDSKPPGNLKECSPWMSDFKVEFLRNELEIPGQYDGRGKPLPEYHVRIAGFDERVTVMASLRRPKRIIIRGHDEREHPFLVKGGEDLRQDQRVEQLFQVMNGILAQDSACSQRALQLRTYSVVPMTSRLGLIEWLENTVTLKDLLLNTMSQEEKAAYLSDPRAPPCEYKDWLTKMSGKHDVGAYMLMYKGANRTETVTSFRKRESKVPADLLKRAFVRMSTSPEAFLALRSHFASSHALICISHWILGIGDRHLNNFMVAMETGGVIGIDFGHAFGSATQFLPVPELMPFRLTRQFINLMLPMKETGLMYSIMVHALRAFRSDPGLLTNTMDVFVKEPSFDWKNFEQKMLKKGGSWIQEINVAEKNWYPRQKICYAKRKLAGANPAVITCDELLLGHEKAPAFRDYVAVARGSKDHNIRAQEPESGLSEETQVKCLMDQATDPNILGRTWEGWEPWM

Row | Compound | Ratio (HeLa [1]) | Ratio (HeLa [2]) | IC50 [3] [nM]
1 | O=C(CCNCc1ccncc1)Nc1ccc(-c2cccc3c(=O)cc(N4CCOCC4)oc23)c2sc3ccccc3c12 | 1.1 | 2.6 | 12
2 | COCCNCC(=O)Nc1ccc(-c2cccc3c(=O)cc(N4CCOCC4)oc23)c2sc3ccccc3c12 | 1.2 | 5.9 | 7
3 | NCCC(=O)Nc1ccc(-c2cccc3c(=O)cc(N4CCOCC4)oc23)c2sc3ccccc3c12 | 1.1 | 1.4 | 8
4 | COCCN(CCOC)CC(=O)Nc1ccc(-c2cccc3c(=O)cc(N4CCOCC4)oc23)c2sc3ccccc3c12 | 1.5 | 7.9 | 18
5 | COCCN1CCN(CC(=O)Nc2ccc(-c3cccc4c(=O)cc(N5CCOCC5)oc34)c3sc4ccccc4c23)CC1 | 2.2 | 7.7 | 6
6 | O=C(CNCc1ccncc1)Nc1ccc(-c2cccc3c(=O)cc(N4CCOCC4)oc23)c2sc3ccccc3c12 | 1.4 | 5.5 | 8
7 | CCN(CC)CCOc1ccc(-c2cccc3c(=O)cc(N4CCOCC4)oc23)c2sc3ccccc3c12 | – | – | 22
8 | O=C(CCN1CCN(c2ccc(F)cc2)CC1)Nc1ccc(-c2cccc3c(=O)cc(N4CCOCC4)oc23)c2sc3ccccc3c12 | 1.5 | 3.8 | 30
9 | C[C@@H]1CN(C(=O)COc2ccc(-c3cccc4c(=O)cc(N5CCOCC5)oc34)c3sc4ccccc4c23)C[C@H](C)O1 | 0.9 | 1 | 61
10 | CC(=O)N1CCN(C(=O)COc2ccc(-c3cccc4c(=O)cc(N5CCOCC5)oc34)c3sc4ccccc4c23)CC1 | 1 | 1.6 | 16
11 | O=C(CCN1CCCCCC1)Nc1ccc(-c2cccc3c(=O)cc(N4CCOCC4)oc23)c2sc3ccccc3c12 | 3.1 | 8.4 | 11
12 | O=C(CCNCCCN1CCOCC1)Nc1ccc(-c2cccc3c(=O)cc(N4CCOCC4)oc23)c2sc3ccccc3c12 | 0.9 | 1.4 | 9
13 | NCCNCCC(=O)Nc1ccc(-c2cccc3c(=O)cc(N4CCOCC4)oc23)c2sc3ccccc3c12 | 1.2 | 1.4 | 22
14 | O=C(CCN1CCN(CCO)CC1)Nc1ccc(-c2cccc3c(=O)cc(N4CCOCC4)oc23)c2sc3ccccc3c12 | 1 | 1.2 | 29
15 | CCN1CCN(CCC(=O)Nc2ccc(-c3cccc4c(=O)cc(N5CCOCC5)oc34)c3sc4ccccc4c23)CC1 | 1.4 | 4.1 | 33
16 | O=C(CN1CCCCC1)Nc1ccc(-c2cccc3c(=O)cc(N4CCOCC4)oc23)c2sc3ccccc3c12 | 1.2 | 10.4 | 21
17 | CCN(CC)CCC(=O)Nc1ccc(-c2cccc3c(=O)cc(N4CCOCC4)oc23)c2sc3ccccc3c12 | 1.8 | 5.7 | 12
18 | O=C(COc1ccc(-c2cccc3c(=O)cc(N4CCOCC4)oc23)c2sc3ccccc3c12)NCc1ccncc1 | 1 | 1.1 | 10
19 | O=C(COc1ccc(-c2cccc3c(=O)cc(N4CCOCC4)oc23)c2sc3ccccc3c12)N1CCCCC1 | 1.4 | 5.1 | 19
20 | CN(C)CCOc1ccc(-c2cccc3c(=O)cc(N4CCOCC4)oc23)c2sc3ccccc3c12 | 1.8 | 3.3 | 8
21 | CC(C)N1CCN(CCOc2ccc(-c3cccc4c(=O)cc(N5CCOCC5)oc34)c3sc4ccccc4c23)CC1 | 1.6 | 6.3 | 3
22 | CN(CC(N)=O)C(=O)COc1ccc(-c2cccc3c(=O)cc(N4CCOCC4)oc23)c2sc3ccccc3c12 | 0.9 | 1.4 | 11
23 | CN(C)CCN(C)CCOc1ccc(-c2cccc3c(=O)cc(N4CCOCC4)oc23)c2sc3ccccc3c12 | – | – | 5
